In ChEMBL document CHEMBL1128718, “2-Substituted penems with amino acid-related side chains: synthesis and antibacterial activity of a new series of beta-lactam antibiotics” (1995):
Values after ≈ are worked out from the molar mass of the structure shown.

Assays:
Assay type in all cases: functional
Pseudomonas aeruginosa [1] = assay: In Vitro antibacterial activity against (Pa) hyperpermeable Pseudomonas aeruginosa […] strain
Summary of the method: (§1)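 Panel of standard ATCC strains plus modified strains: methicillin-resistant, hyperpermeable, β-lactamase-producing (TEM1, TEM2, SHV) and β-lactamase-lacking. MIC determined in Mueller Hinton 2 medium, inoculum 10⁴ cells/mL, incubated 24 h at 37 °C.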

Pseudomonas aeruginosa [2] = assay: In Vitro antibacterial activity against (Pa G242) hyperpermeable Pseudomonas aeruginosa strain; summary of the method: as §1
Escherichia coli [3] = assay: In Vitro antibacterial activity against (Ec TEM1) Escherichia coli […] strain; summary of the method: as §1
Escherichia coli [4] = assay: In Vitro antibacterial activity against (Ec SHV) Escherichia coli […] strain; summary of the method: as §1
Escherichia coli [5] = assay: In Vitro antibacterial activity against (Ec L) Escherichia coli […] strain; summary of the method: as §1
Staphylococcus aureus [6] = assay: In vitro antibacterial activity against Sa(I) Staphylococcus aureus ATCC 29213
Summary of the method: (§2)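 MIC was determined in Mueller Hinton 2 medium with an inoculum of 10⁴ cells/mL and incubation for 24 h at 37 °C. Strains: Sa(I) is S. aureus ATCC 29213; Sa MR(I) is a heterogeneous methicillin-resistant S. aureus; Sa MR(II) is a homogeneous methicillin-resistant S. aureus.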

Escherichia coli [7] = assay: In Vitro antibacterial activity against (Ec) Escherichia coli ATCC 25922; summary of the method: as §1
Pseudomonas aeruginosa [8] = assay: In Vitro antibacterial activity against(Pa) Pseudomonas aeruginosa ATCC 27853; summary of the method: as §1
Staphylococcus aureus [9] = assay: In vitro antibacterial activity against Sa MR(II) homogeneous methicillin resistant Staphylococcus aureus; summary of the method: as §2
Staphylococcus aureus [10] = assay: In vitro antibacterial activity against Sa MR(I) heterogeneous methicillin resistant Staphylococcus aureus; summary of the method: as §2
Escherichia coli [11] = assay: In Vitro antibacterial activity against (Ec DC2) hyperpermeable Escherichia coli strain; summary of the method: as §1
Staphylococcus aureus [12] = assay: In vitro antibacterial activity against Sa(II) Staphylococcus aureus ATCC 25923; summary of the method: as §1
Enterococcus faecalis [13] = assay: In Vitro antibacterial activity against (Ef) Enterococcus faecalis ATCC 29212; summary of the method: as §1
Escherichia coli [14] = assay: In Vitro antibacterial activity against (Ec TEM2) Escherichia coli […] strain; summary of the method: as §1
Haemophilus influenzae = assay: In vitro Anti Bacterial Activity (MIC90) against 90% of tested clinical Isolates of Haemophilus Influenzae(21)
Summary of the method: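 MIC90 over clinical isolates; MICs in Haemophilus Test Medium Base with Haemophilus Test Medium Supplement, inoculum 10⁴ cells/mL, 24–48 h at 37 °C.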

Moraxella catarrhalis = assay: In vitro Anti Bacterial Activity (MIC90) against 90% of tested clinical Isolates of Branhamella catarrhalis(27)
Enterococcus faecalis [15] = assay: In vitro Anti Bacterial Activity (MIC90) against 90% of tested clinical Isolates of Enterococcus faecalis(47)
Summary of the method: (§3)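 Aerobic clinical isolates; MICs in Mueller Hinton 2 medium, inoculum 10⁴ cells/mL, incubated 24 h at 37 °C; MIC90 taken across isolates of each species.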

[16] = test system: Staphylococcus epidermidis; assay: In vitro Anti Bacterial Activity (MIC90) against 90% of tested clinical Isolates of S. epidermidis(13); summary of the method: as §3
Streptococcus agalactiae = assay: In vitro Anti Bacterial Activity (MIC90) against 90% of tested clinical Isolates of Streptococcus agalactiaeB(21)
Aeromonas = assay: In vitro 90% of tested clinical Isolates of Aeromonas species(21)
Summary of the method: (§4)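 Over 500 clinical isolates tested in total; the line gives the isolate count. MIC90 for aerobes by dilution in Mueller Hinton 2 medium, inoculum 10⁴ cells/mL, incubated 24 h at 37 °C.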

Clostridium perfringens = assay: In vitro Anti Bacterial Activity (MIC90) against 90% of tested clinical Isolates of Clostridium perfringens(27)
Summary of the method: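 MIC90 over clinical isolates of this anaerobic species, taken from the MIC distribution. Anaerobes were tested on Wilkins-Chalgren agar with an inoculum of 10⁵ cells/mL and incubated 24–48 h at 37 °C.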

Listeria monocytogenes = assay: In vitro Anti Bacterial Activity (MIC90) against 90% of tested clinical Isolates of Listeria monocytogenes (20)
Enterococcus faecium = assay: In vitro Anti Bacterial Activity (MIC90) against 90% of tested clinical Isolates of Enterococcus faecium(47); summary of the method: as §3
Yersinia sp. = assay: In Vitro Anti Bacterial Activity (MIC90) against 90% of tested clinical Isolates of Yersinia species(20); details: Yersinia sp. (in: enterobacteria)
Staphylococcus aureus [17] = assay: In vitro Anti Bacterial Activity (MIC90) against 90% of tested clinical Isolates of Staphylococcus aureus MS (6); summary of the method: as §3
Klebsiella pneumoniae = assay: In Vitro Anti Bacterial Activity (MIC90) against 90% of tested clinical Isolates of Klebsiella pneumoniae(20); summary of the method: as §4
Staphylococcus aureus [18] = assay: In vitro Anti Bacterial Activity (MIC90) against 90% of tested clinical Isolates of Staphylococcus aureus MV (20)
Bacteroides fragilis = assay: In vitro Anti Bacterial Activity (MIC90) against 90% of tested clinical Isolates of Bacteroides fragilis(15)
Summary of the method: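 MIC90 over clinical anaerobe isolates; MICs in Wilkins-Chalgren agar, inoculum 10⁵ cells/mL, 24–48 h at 37 °C.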

Streptococcus pyogenes = assay: In vitro Anti Bacterial Activity (MIC90) against 90% of tested clinical Isolates of Streptococcus pyogenes(31)
Streptococcus pneumoniae = assay: In Vitro Anti Bacterial Activity (MIC90) against 90% of tested clinical Isolates of Streptococcus pneumoniae (23)

`C[C@@H](O)[C@H]1C(=O)N2C(C(=O)O)=C(CSC(=S)N(C)CC(N)=O)S[C@H]12` showed an MIC (Pseudomonas aeruginosa [1]) of 4 µg/mL (≈ 10.2 µM), an MIC (Pseudomonas aeruginosa [2]) of 8 µg/mL (≈ 20.4 µM) and an MIC (Escherichia coli [3]) of 8 µg/mL (≈ 20.4 µM). The MIC (Escherichia coli [4]) was 16 µg/mL (≈ 40.9 µM), the MIC (Escherichia coli [5]) was 16 µg/mL (≈ 40.9 µM) and the MIC (Staphylococcus aureus [6]) was 0.12 µg/mL (≈ 0.307 µM). It also gave an MIC (Escherichia coli [7]) of 8 µg/mL (≈ 20.4 µM), an MIC (Pseudomonas aeruginosa [8]) greater than 64 µg/mL and an MIC (Staphylococcus aureus [9]) of 2 µg/mL (≈ 5.11 µM). The MIC (Staphylococcus aureus [10]) was 0.03 µg/mL (≈ 0.0766 µM), the MIC (Escherichia coli [11]) was 0.5 µg/mL (≈ 1.28 µM) and the MIC (Staphylococcus aureus [12]) was 0.12 µg/mL (≈ 0.307 µM). For the same molecule, the MIC (Enterococcus faecalis [13]) was 8 µg/mL (≈ 20.4 µM) and the MIC (Escherichia coli [14]) was 8 µg/mL (≈ 20.4 µM).

In the case of `CC1(C)S[C@@H]2[C@H](NC(=O)[C@H](N)c3ccc(O)cc3)C(=O)N2[C@H]1C(=O)O` [AMOXICILLIN], the MIC90 (Haemophilus influenzae) is reported as 1 µg/mL (≈ 2.74 µM), the MIC90 (Moraxella catarrhalis) is reported as 2 µg/mL (≈ 5.47 µM) and the MIC90 (Enterococcus faecalis [15]) is reported as 0.5 µg/mL (≈ 1.37 µM). The MIC90 [16] was 4 µg/mL (≈ 10.9 µM), the MIC90 (Streptococcus agalactiae) was 0.06 µg/mL (≈ 0.164 µM) and the MIC90 (Aeromonas) was greater than 32 µg/mL. The MIC90 (Clostridium perfringens) was 0.06 µg/mL (≈ 0.164 µM), the MIC90 (Listeria monocytogenes) was 0.5 µg/mL (≈ 1.37 µM) and the MIC90 (Enterococcus faecium) was 32 µg/mL (≈ 87.6 µM). For the same molecule, the MIC90 (Yersinia sp.) was greater than 64 µg/mL, the MIC90 (Staphylococcus aureus [17]) was 1 µg/mL (≈ 2.74 µM) and the MIC90 (Klebsiella pneumoniae) was greater than 64 µg/mL. The MIC90 (Staphylococcus aureus [18]) was 32 µg/mL (≈ 87.6 µM), the MIC90 (Bacteroides fragilis) was 32 µg/mL (≈ 87.6 µM) and the MIC90 (Streptococcus pyogenes) was 0.015 µg/mL (≈ 0.041 µM). For the same molecule, the MIC90 (Streptococcus pneumoniae) was 0.015 µg/mL (≈ 0.041 µM).
